Sampled rows, rich in hits. Any-hit rate of the full collection: about 2.7%.
RBBP9 inh: human RBBP9 hydrolase inhibition; inhibition, % at 7.94 µM; actives 0.2% (n = 220,000); recombinant RBBP9, FP-Rh probe fluorescence polarization; O75884; AID 1515;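 active = inhibition above the campaign mean of all tested compounds plus 3 SD, cut at about 14% in these data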;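 note: plate controls were DMSO wells with RBBP9 for no effect and wells lacking RBBP9 protein for full effect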
Target sequence (O75884 whole entry, looked up): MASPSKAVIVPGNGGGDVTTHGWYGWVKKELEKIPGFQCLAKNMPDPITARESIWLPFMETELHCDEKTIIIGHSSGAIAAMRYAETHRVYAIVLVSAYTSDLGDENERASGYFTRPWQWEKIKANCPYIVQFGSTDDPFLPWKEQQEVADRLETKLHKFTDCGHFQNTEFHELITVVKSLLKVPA
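System: RBBP9 protein / Buffer or medium: Tris/NaCl buffer pH 8.0 with 0.1% Pluronic / Probe or stimulus: Serine-hydrolase probe FP-Rh, 375 nM pre-mixing / Dosing: 7.94 µM single dose, 0.794% DMSO / Times: enzyme-compound preincubation 30 min, then probe labeling 45 min, 25 °C / Technique: fluorescence polarization (mP), excitation 525 nm, emission 598 nm / Replication: singlicate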
PAFAH1B2 FP inh: PAFAH1B2 (human) inhibition | P68402 | recombinant PAFAH1B2, FP-rhodamine activity probe, fluorescence polarization | inhibition, % at 3.39 µM | actives 1.2% (n = 340,000);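 active = inhibition above the mean of all tested compounds plus 3 SD, cut at about 24% in these data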;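 note: 0% = enzyme with DMSO and 100% = wells lacking PAFAH1B2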
Target sequence (P68402 whole entry, looked up): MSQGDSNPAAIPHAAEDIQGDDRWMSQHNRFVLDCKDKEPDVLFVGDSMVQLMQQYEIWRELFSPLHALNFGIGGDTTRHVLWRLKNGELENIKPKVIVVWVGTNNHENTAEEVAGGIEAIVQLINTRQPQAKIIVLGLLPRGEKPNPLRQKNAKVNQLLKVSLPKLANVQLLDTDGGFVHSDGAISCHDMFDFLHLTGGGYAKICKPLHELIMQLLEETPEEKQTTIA
PAFAH2 inh: PAFAH2 (human) inhibition. Q99487. recombinant PAFAH2, FP-rhodamine activity probe, fluorescence polarization. inhibition, % at 3.39 µM. actives 0.99% (n = 340,000). AID 492956;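 active = inhibition above the mean over all tested compounds plus 3 SD, cut at about 30% in these data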;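 note: inhibitors block probe labeling of enzyme so polarization drops; 0% = enzyme with DMSO and 100% = wells lacking PAFAH2 protein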
PAFAH1B3 FP inh: PAFAH1B3 (human) inhibition. Q15102. actives 0.28% (n = 340,000). recombinant PAFAH1B3, FP-rhodamine probe, fluorescence polarization. inhibition, % at 3.39 µM;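 active = inhibition above the screen-wide average of all tested compounds plus 3 SD, cut at about 25% in these data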;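 note: 0% = enzyme with DMSO only and 100% = wells lacking PAFAH1B3 protein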
Target sequence (Q15102 whole entry, looked up): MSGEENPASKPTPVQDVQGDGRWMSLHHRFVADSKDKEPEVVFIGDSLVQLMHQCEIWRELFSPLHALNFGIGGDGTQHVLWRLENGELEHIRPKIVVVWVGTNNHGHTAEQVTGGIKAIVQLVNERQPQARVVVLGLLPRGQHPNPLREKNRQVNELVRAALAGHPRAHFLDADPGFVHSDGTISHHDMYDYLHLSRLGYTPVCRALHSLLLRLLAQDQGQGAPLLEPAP
pPAFAH inh: pPAFAH (human) enzyme inhibition; recombinant pPAFAH, FP-rhodamine probe fluorescence polarization; inhibition, % at 3.39 µM; actives 1.5% (n = 330,000); AID 463082;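 active = inhibition above the mean inhibition across the screen plus 3 SD, cut at about 25% in these data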;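 note: inhibitors block binding of the rhodamine activity-based probe so polarization drops; 0% = enzyme with DMSO and 100% = wells lacking pPAFAH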
PAFAH2 FP conf: PAFAH2 (human) inhibition, confirmed; actives 65% (n = 2,300); AID 493030; shares compounds with PAFAH2 inh; inhibition, % at 3.39 µM; recombinant PAFAH2, FP-rhodamine activity probe, fluorescence polarization;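 active = mean inhibition over three repeats above a set limit taken from the earlier primary screen, cut at about 30% in these data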;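 note: inhibitor blocks binding of rhodamine activity probe so polarization falls; 0% = enzyme with DMSO and 100% = wells lacking PAFAH2 protein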
Starred values were filed as active, the others as inactive.

How did Cc1ccc(C2=CC(c3ccc(C)cc3)n3ncnc3N2)cc1 (stereo not given) do in these assays?
PAFAH1B2 FP inh: 1; PAFAH2 inh: -1; PAFAH1B3 FP inh: 3; pPAFAH inh: 6

What do the screens show for `COc1cc(OC)c(C(=O)OCC(=O)NC2CCCC2)cc1OC`?
PAFAH1B2 FP inh: 5; PAFAH2 inh: 52*; PAFAH1B3 FP inh: 2; pPAFAH inh: 8; PAFAH2 FP conf: 39*

How did O=C(Cn1nnc2c(cnn2-c2ccc(F)cc2)c1=O)Nc1ccccc1C(F)(F)F do in these assays?
RBBP9 inh: -6; PAFAH1B2 FP inh: 4; PAFAH2 inh: -14; PAFAH1B3 FP inh: 5; pPAFAH inh: 7

What do the screens show for `Cc1cccc(N2NC(=O)/C(=C/c3ccc(-c4ccc(Cl)c(C(=O)O)c4)o3)C2=O)c1`?
RBBP9 inh: 2; PAFAH1B2 FP inh: 17; PAFAH2 inh: 32*; PAFAH1B3 FP inh: 24; PAFAH2 FP conf: 20

How did O=c1oc(-c2cccs2)nc2sc3c(c12)CCC3 do in these assays?
RBBP9 inh: -2; PAFAH1B2 FP inh: 4; PAFAH2 inh: 56*; PAFAH1B3 FP inh: 8; pPAFAH inh: -4; PAFAH2 FP conf: 48*

Results for COc1ccc(OC)c(/C=C/C(=O)OCC(=O)Nc2cccc(C(C)=O)c2)c1 ?
RBBP9 inh: -4; PAFAH1B2 FP inh: 0; PAFAH2 inh: 68*; PAFAH1B3 FP inh: -8; pPAFAH inh: -2; PAFAH2 FP conf: 62*

What do the screens show for `O=C(O)C(Cc1ccccc1)N1C(=O)c2c(Cl)c(Cl)c(Cl)c(Cl)c2C1=O` (stereo not given)?
PAFAH1B2 FP inh: 6; PAFAH2 inh: 32*; PAFAH1B3 FP inh: -3; pPAFAH inh: 0; PAFAH2 FP conf: 26

What do the screens show for `CCNC(=O)NC(=O)CN(C)c1ccccc1`?
RBBP9 inh: -8; PAFAH1B2 FP inh: 6; PAFAH2 inh: 1; PAFAH1B3 FP inh: -2; pPAFAH inh: -8

Results for COc1ccc(C(=O)OCCOc2cccc(Cl)c2)cc1S(=O)(=O)N1CCOCC1 ?
PAFAH1B2 FP inh: 8; PAFAH2 inh: 35*; PAFAH1B3 FP inh: 13; pPAFAH inh: 4; PAFAH2 FP conf: 19

How did CCC(=O)Nc1ccc(C(=O)OCc2ccc(Cl)c(Cl)c2)cc1 do in these assays?
RBBP9 inh: -7; PAFAH1B2 FP inh: -2; PAFAH2 inh: 36*; PAFAH1B3 FP inh: -2; pPAFAH inh: 0; PAFAH2 FP conf: 47*

What do the screens show for `CCOC(=O)C1CC2=C(CCCC2=O)NC1=O` (stereo not given)?
PAFAH1B2 FP inh: 3; PAFAH2 inh: 32*; PAFAH1B3 FP inh: 7; PAFAH2 FP conf: 22

Results for COC(=O)c1cc(C(=O)OCC(=O)N(C)c2ccccc2)cc([N+](=O)[O-])c1 ?
PAFAH1B2 FP inh: -1; PAFAH2 inh: 0; PAFAH1B3 FP inh: 0; pPAFAH inh: 5

Results for Cc1ccc(C(=O)ON=C2CCN(S(=O)(=O)c3ccccc3)CC2)cc1 ?
RBBP9 inh: -12; PAFAH1B2 FP inh: 1; PAFAH2 inh: 90*; PAFAH1B3 FP inh: 3; pPAFAH inh: 14; PAFAH2 FP conf: 89*

How did O=C(O/N=C1\CCCc2ccccc21)c1cccs1 do in these assays?
RBBP9 inh: 2; PAFAH1B2 FP inh: 4; PAFAH2 inh: 42*; PAFAH1B3 FP inh: 4; pPAFAH inh: -1; PAFAH2 FP conf: -5

What do the screens show for `CCCNC(=O)c1ccc(SC)cc1OC`?
RBBP9 inh: -7; PAFAH1B2 FP inh: 7; PAFAH2 inh: 7; PAFAH1B3 FP inh: 5; pPAFAH inh: 2

Results for O=C(OCC(=O)N1CCCc2ccccc21)c1cc(S(=O)(=O)N2CCOCC2)ccc1O ?
PAFAH1B2 FP inh: 5; PAFAH2 inh: 73*; PAFAH1B3 FP inh: -3; pPAFAH inh: 6; PAFAH2 FP conf: 63*

What do the screens show for `O=C(COC(=O)c1ccc(Cl)c(S(=O)(=O)N2CCCCC2)c1)NCC1CCCCC1`?
PAFAH1B2 FP inh: 3; PAFAH2 inh: 20; PAFAH1B3 FP inh: -2; pPAFAH inh: 0

What do the screens show for `COc1cc([C@@H]2CC=C(C(=O)O)[C@H](c3ccc(Cl)cc3)N2S(=O)(=O)c2ccc(C)cc2)cc(OC)c1OC`?
PAFAH1B2 FP inh: -2; PAFAH2 inh: -13; PAFAH1B3 FP inh: 13; pPAFAH inh: -1

How did Cc1ccc(/C=N/N=C2/NC(=O)C(CC(=O)N3CCOCC3)S2)cc1 (stereo not given) do in these assays?
RBBP9 inh: -7; PAFAH1B2 FP inh: -5; PAFAH2 inh: -4; PAFAH1B3 FP inh: 4; pPAFAH inh: 3

Results for CCN(C[C@H]1N[C@@](Cc2ccccc2)(C(=O)OC)[C@H]2C(=O)N(C)C(=O)[C@@H]12)C(=O)Nc1ccc(F)cc1 ?
PAFAH1B2 FP inh: 7; PAFAH2 inh: 2; PAFAH1B3 FP inh: 5; pPAFAH inh: -10

Results for CC(C)c1c(C(=O)N/N=C/c2ccc3c(c2)OCO3)nnn1-c1nonc1N ?
PAFAH1B2 FP inh: 2; PAFAH2 inh: 1; PAFAH1B3 FP inh: 7; pPAFAH inh: 3

What do the screens show for `CC(C)(C(=O)N[C@H](CO)c1ccccc1)C(=O)N[C@H](CO)c1ccccc1`?
PAFAH1B2 FP inh: 0; PAFAH2 inh: 10; PAFAH1B3 FP inh: 1; pPAFAH inh: -2

How did CC(C)CC(NC(=O)C(NC(=O)C1CCC(=O)N1C(=O)OCc1ccccc1)C(C)C)C(=O)N1CCCC1C(N)=O (stereo not given) do in these assays?
PAFAH1B2 FP inh: 2; PAFAH2 inh: 40*; PAFAH1B3 FP inh: 1; pPAFAH inh: -4; PAFAH2 FP conf: 41*

How did O=C(NCCc1ccc(Cl)cc1)C1CC(=O)N(C2CCCC2)C1 (stereo not given) do in these assays?
PAFAH1B2 FP inh: 13; PAFAH2 inh: 104*; PAFAH1B3 FP inh: 3; pPAFAH inh: 1; PAFAH2 FP conf: -4

How did Cc1ccccc1NC(=O)COC(=O)c1ccc2c(c1)OCCO2 do in these assays?
PAFAH1B2 FP inh: 2; PAFAH2 inh: 58*; PAFAH1B3 FP inh: 2; PAFAH2 FP conf: 52*

How did [C-]#[N+][C@H](O[C@@H]1O[C@H](CO)[C@@H](O)[C@H](O)[C@H]1O)c1ccccc1 do in these assays?
PAFAH1B2 FP inh: 4; PAFAH2 inh: -5; PAFAH1B3 FP inh: 0; pPAFAH inh: 7

What do the screens show for `O=C(COC(=O)/C=C/c1cccc(Cl)c1)NC1CCCC1`?
PAFAH1B2 FP inh: -1; PAFAH2 inh: 74*; PAFAH1B3 FP inh: 9; pPAFAH inh: 8; PAFAH2 FP conf: 66*

Results for COc1cccc(C2CC(=O)Nc3cc(OC)c(OC)cc32)c1 (stereo not given) ?
PAFAH1B2 FP inh: 5; PAFAH2 inh: -4; PAFAH1B3 FP inh: 4

How did CN(C)c1ccc(C(=O)OCC(=O)NCC2CCCO2)cc1 (stereo not given) do in these assays?
RBBP9 inh: -8; PAFAH1B2 FP inh: 1; PAFAH2 inh: 62*; PAFAH1B3 FP inh: 2; pPAFAH inh: 8; PAFAH2 FP conf: 56*

How did CNC(=O)COC(=O)[C@@H](Nc1ccc(S(=O)(=O)N2CCOCC2)cc1[N+](=O)[O-])C(C)C do in these assays?
RBBP9 inh: -11; PAFAH1B2 FP inh: 0; PAFAH2 inh: 4; PAFAH1B3 FP inh: 6; pPAFAH inh: 2

Screens as filed in PubChem BioAssay.
